Measurements from ChEMBL document CHEMBL1122242, “Phenylenebis(oxy)bis[2,2-dimethylpentanoic acid]s: agents that elevate high-density lipoproteins” (1983).

Tests used:
Assay type in all cases: functional
Rattus norvegicus [1] = experiment: Hypolipidemic effects (high-density lipoprotein (HDL) cholesterol) in male rats; Compound was screening orally at 50 mg/Kg
Procedure, shortened: (§1)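 Male rats, 10 per group, fed 7 days on chow with 10% fat (5.5% added peanut oil), 1.5% cholesterol and 0.1% cholic acid. Oral gavage on days 4-7 in 4% acacia, usually 50 mg/kg daily. Fasted overnight, killed day 8, atrial blood into EDTA. Plasma cholesterol, TG and HDL cholesterol (after MnCl2/heparin precipitation) by Autoanalyzer. % change vs controls, Student's t test.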

Rattus norvegicus [2] = species on record: Rattus norvegicus; experiment: Hypolipidemic effects(plasma cholesterol) in male rats; procedure, shortened: as §1
Rattus norvegicus [3] = species on record: Rattus norvegicus; experiment: Hypolipidemic effects(liver weight) in male rats; procedure, shortened: as §1
Rattus norvegicus [4] = experiment: Hypolipidemic effects (low-density lipoprotein (LDL) cholesterol) in male rats; Compound was screening orally at 50 mg/Kg; procedure, shortened: as §1
Rattus norvegicus [5] = species on record: Rattus norvegicus; experiment: Hypolipidemic effects(plasma TG) in male rats; procedure, shortened: as §1
Rattus norvegicus [6] = experiment: Hypolipidemic effects (high-density lipoprotein (HDL) cholesterol) in male rats;Compound was screening orally at 50 mg/Kg; procedure, shortened: as §1

Row | SMILES | Change (Rattus norvegicus [1]) [%] | Change (Rattus norvegicus [2]) [%] | Change (Rattus norvegicus [3]) [%] | Change (Rattus norvegicus [4]) [%] | Change (Rattus norvegicus [5]) [%] | Change (Rattus norvegicus [6]) [%]
1 | COC(=O)C(C)(C)CCCSc1ccc(-c2ccc(SCCCC(C)(C)C(=O)OC)cc2)cc1 | 245 | 0 | 14 | -39 | 60 | –
2 | COC(=O)C(C)(C)CCCOc1ccc(C(C)(C)c2ccc(OCCCC(C)(C)C(=O)OC)cc2)cc1 | 0 | 0 | 0 | 0 | 0 | –
3 | CC(C)(CCCCOc1ccc(OCCCCC(C)(C)C(=O)O)c(-c2ccccc2)c1)C(=O)O | 51 | -49 | 8 | -53 | 0 | –
4 | CC(C)(CCCOc1ccc(OCCCC(C)(C)C(=O)O)c(S(=O)(=O)c2ccccc2)c1)C(=O)O | 303 | -32 | 10 | -53 | 35 | –
5 | CC(C)(CCCOc1ccc(OCCCC(C)(C)C(=O)O)c(C(F)(F)F)c1)C(=O)O | 674 | 0 | 39 | -45 | 0 | –
6 | Cc1cc(SCCCC(C)(C)C(=O)O)c(C)cc1OCCCC(C)(C)C(=O)O | 220 | -20 | 14 | -35 | 0 | –
7 | COC(=O)C(C)(C)CCCOc1ccc(Cl)c(OCCCC(C)(C)C(=O)OC)c1 | 37 | -42 | 8 | 80 | 0 | –
8 | COC(=O)C(C)(C)CCCOc1ccc(OCCCC(C)(C)C(=O)OC)c(C2CCCCC2)c1 | 35 | -49 | 6 | -54 | -24 | –
9 | COC(=O)C(C)(C)CCCOc1cc(OCCCC(C)(C)C(=O)OC)cc(-c2ccccc2)c1 | 0 | -41 | 13 | -42 | 0 | –
10 | CCOC(=O)C(C)(C)CCCCCCOc1ccc(OCCCCCCC(C)(C)C(=O)OCC)cc1 | 0 | -26 | 0 | -29 | 0 | –
11 | Cc1ccccc1-c1cc(OCCCC(C)(C)C(=O)O)ccc1OCCCC(C)(C)C(=O)O | 628 | 0 | 22 | -52 | 55 | –
12 | COC(=O)C(C)(C)CCCOc1cccc(OCCCC(C)(C)C(=O)OC)c1[N+](=O)[O-] | 109 | -33 | 5 | -43 | 0 | –
13 | COC(=O)C(C)(C)CCCOc1ccc(OCCCC(C)(C)C(=O)OC)c(Br)c1 | – | -45 | 30 | – | -39 | 728
14 | CC(C)(CCCOc1ccc(OCCCC(C)(C)C(=O)O)c(Cc2ccccc2)c1)C(=O)O | 389 | -44 | 14 | -71 | 0 | –
15 | COC(=O)C(C)(C)CCCOc1ccc(OCCCC(C)(C)C(=O)OC)c(C(C)(C)C)c1 | 171 | -34 | 11 | -41 | 0 | –
16 | CC(C)(CCCOc1ccc(OCCCC(C)(C)C(=O)OCc2cccnc2)c(-c2ccccc2)c1)C(=O)OCc1cccnc1 | 594 | 63 | 19 | 0 | 0 | –
17 | CCC(O)c1cc(OCCCC(C)(C)C(=O)O)ccc1OCCCC(C)(C)C(=O)O (centres undefined) | 947 | 0 | 34 | -62 | 0 | –
18 | COC(=O)C(C)(C)CCCOc1cc(OCCCC(C)(C)C(=O)OC)c(C(C)(C)C)cc1C(C)(C)C | 0 | 0 | 0 | 0 | 0 | –
19 | COC(=O)C(C)(C)CCCOc1ccc(OCCCC(C)(C)C(=O)OC)c(/C=N/N=C(\N)S)c1 | 0 | 0 | 0 | 0 | 0 | –
20 | COC(=O)C(C)(C)CCCOc1ccc(Br)c(OCCCC(C)(C)C(=O)OC)c1 | 26 | -47 | 5 | -52 | 0 | –
21 | CCCCCCCCCCCCc1ccc(OCCCC(C)(C)C(=O)O)cc1OCCCC(C)(C)C(=O)O | 0 | 0 | 0 | -12 | 0 | –
22 | CC(C)(CCCOc1ccc(S(=O)(=O)c2ccc(OCCCC(C)(C)C(=O)O)cc2)cc1)C(=O)O | 26 | 0 | 10 | 0 | 0 | –
